From ChEMBL document CHEMBL3871279, “Bioactive Formylated Flavonoids from Eugenia rigida: Isolation, Synthesis, and X-ray Crystallography” (J Nat Prod, 2016)
Values after ≈ are worked out from the molar mass of the structure shown. Values joined by “and” are separate entries in the source; they are usually repeats but may differ in a detail not shown here. Equal values may be shown once.

Columns and labels:
[1] = Cytotoxicity against human BT549 cells assessed as reduction in cell viability after 48 hrs by neutral red dye-based assay; type: functional; conditions: BT-549, 48 h
Procedure, shortened: (§1)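 Cell lines from ATCC, seeded at 25 000 cells/well and incubated 24 h. Samples added at several concentrations, then 48 h further incubation. Viability read by modified Neutral Red uptake. IC50 taken from dose–response curves of percent decrease in viability against concentration. Doxorubicin positive control, DMSO vehicle control.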

[2] = Cytotoxicity against human KB cells assessed as reduction in cell viability after 48 hrs by neutral red dye-based assay; type: functional; procedure, shortened: as §1
[3] = Cytotoxicity against pig LLC-PK1 cells assessed as reduction in cell viability after 48 hrs by neutral red dye-based assay; type: toxicity; conditions: pig (Sus scrofa); procedure, shortened: as §1
Nakaseomyces glabratus [4] = experiment: Antimicrobial activity against Candida glabrata ATCC 90030 after 46 to 50 hrs by broth microdilution method; type: functional
Procedure, shortened: (§2)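 Modified CLSI broth microdilution. Samples serially diluted in 20% DMSO–saline and plated in duplicate. Inocula set by correcting OD630 of suspensions in incubation broth to final target inocula. Amphotericin B drug control. Plates read before and after incubation at 530 nm, or at 544ex/590em for A. fumigatus. IC50 is the concentration giving 50% growth relative to controls. MIC is the lowest concentration allowing no growth.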

Pichia kudriavzevii [5] = experiment: Antimicrobial activity against Candida krusei ATCC 6258 after 46 to 50 hrs by broth microdilution method; type: functional; procedure, shortened: as §2
[6] = Cytotoxicity against human SKOV3 cells assessed as reduction in cell viability after 48 hrs by neutral red dye-based assay; type: functional; conditions: SK-OV-3, 48 h; procedure, shortened: as §1
[7] = Cytotoxicity against human SK-MEL cells assessed as reduction in cell viability after 48 hrs by neutral red dye-based assay; type: functional; procedure, shortened: as §1
[8] = Cytotoxicity against human HeLa cells assessed as reduction in cell viability after 48 hrs by neutral red dye-based assay; type: functional; procedure, shortened: as §1
Cryptococcus neoformans [9] = experiment: Antimicrobial activity against Cryptococcus neoformans ATCC 90113 after 70 to 74 hrs by broth microdilution method; type: functional; procedure, shortened: as §2
Nakaseomyces glabratus [10] = experiment: Fungicidal activity against Candida glabrata ATCC 90030 after 46 to 50 hrs by broth microdilution method; type: functional
Procedure, shortened: (§3)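 Fungicidal end point from the broth microdilution plates (20% DMSO–saline serial dilutions, duplicate wells, OD630-corrected inocula, amphotericin B control). 5 μL from each clear well transferred to agar and incubated. MFC is the lowest test concentration allowing no growth on agar.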

[11] = Cytotoxicity against African green monkey Vero cells assessed as reduction in cell viability after 48 hrs by neutral red dye-based assay; type: toxicity; conditions: African green monkey (Chlorocebus sabaeus); procedure, shortened: as §1
Staphylococcus aureus [12] = experiment: Antimicrobial activity against methicillin-resistant Staphylococcus aureus ATCC 33591 by broth microdilution method; type: functional
Staphylococcus aureus [13] = experiment: microbe, parasite or virus in culture; conditions: ATCC 29213
Staphylococcus aureus [14] = experiment: microbe, parasite or virus in culture; conditions: ATCC 33591
Cryptococcus neoformans [15] = experiment: Fungicidal activity against Cryptococcus neoformans ATCC 90113 after 70 to 74 hrs by broth microdilution method; type: functional; procedure, shortened: as §3
Candida albicans [16] = experiment: Antimicrobial activity against Candida albicans ATCC 90028 after 46 to 50 hrs by broth microdilution method; type: functional; procedure, shortened: as §2
Staphylococcus aureus [17] = experiment: Antimicrobial activity against Staphylococcus aureus ATCC 29213 by broth microdilution method; type: functional
Candida albicans [18] = experiment: Fungicidal activity against Candida albicans ATCC 90028 after 46 to 50 hrs by broth microdilution method; type: functional; procedure, shortened: as §3
Aspergillus fumigatus [19] = experiment: Fungicidal activity against Aspergillus fumigatus ATCC 204305 after 46 to 50 hrs by broth microdilution method; type: functional; procedure, shortened: as §3
Pichia kudriavzevii [20] = experiment: Fungicidal activity against Candida krusei ATCC 6258 after 46 to 50 hrs by broth microdilution method; type: functional; procedure, shortened: as §3
Aspergillus fumigatus [21] = experiment: Antimicrobial activity against Aspergillus fumigatus ATCC 204305 after 46 to 50 hrs by broth microdilution method; type: functional; procedure, shortened: as §2
[22] = Nakaseomyces glabratus, ATCC 90030

O=Cc1c(O)cc(O)c2c1O[C@@H](c1ccccc1)CC2=O
IC50 [1]: > 10 µM
IC50 [2]: > 10 µM
IC50 at 48 h [3]: > 10 µM
IC50 (Nakaseomyces glabratus [4]; [22]): 7.2 µM
MIC (Nakaseomyces glabratus [4]; [22]): 35.2 µM (≈ 10 µg/mL)
IC50 (Pichia kudriavzevii [5]): 41.2 µM
IC50 [6]: > 10 µM
IC50 [7]: > 10 µM
IC50 [8]: > 10 µM
IC50 (Cryptococcus neoformans [9]): 19.3 µM
MFC (Nakaseomyces glabratus [10]): 70.4 µM (≈ 20 µg/mL)
IC50 at 48 h [11]: > 10 µM

O=C(O)c1cn(C2CC2)c2cc(N3CCNCC3)c(F)cc2c1=O [CIPROFLOXACIN]
IC50 (Staphylococcus aureus [12]): 0.2 µM
MBC (Staphylococcus aureus [13]): 1.5 µM (≈ 0.497 µg/mL)
MBC (Staphylococcus aureus [14]): 3 µM (≈ 0.994 µg/mL)

O=C1CC(c2ccccc2)Oc2cc(O)cc(O)c21 (racemic)
IC50 [1]: > 10 µM
IC50 [2]: > 10 µM
IC50 at 48 h [3]: > 10 µM
IC50 (Nakaseomyces glabratus [4]; [22]): 42.9 µM
IC50 (Pichia kudriavzevii [5]): 65.5 µM
IC50 [6]: > 10 µM
IC50 [7]: > 10 µM
IC50 [8]: > 10 µM
IC50 (Cryptococcus neoformans [9]): 28.8 µM
MIC (Cryptococcus neoformans [9]): 78.1 µM (≈ 20 µg/mL)
IC50 at 48 h [11]: > 10 µM

COc1cccc2c1C(=O)c1c(O)c3c(c(O)c1C2=O)C[C@@](O)(C(=O)CO)C[C@@H]3O[C@H]1C[C@H](N)[C@H](O)[C@H](C)O1 [DOXORUBICIN]
IC50 [1]: 3.6 µM
IC50 [2]: 3.8 µM
IC50 at 48 h [3]: 17 µM
IC50 [6]: 2.6 µM
IC50 [7]: 1.5 µM
IC50 [8]: 4 µM
IC50 at 48 h [11]: > 10 µM

O=Cc1c(O)cc2c(c1O)C(=O)C[C@@H](c1ccccc1)O2
IC50 [1]: > 10 µM
IC50 [2]: > 10 µM
IC50 at 48 h [3]: > 10 µM
IC50 (Nakaseomyces glabratus [4]; [22]): 6.7 µM
MIC (Nakaseomyces glabratus [4]; [22]): 35.2 µM (≈ 10 µg/mL)
IC50 (Pichia kudriavzevii [5]): 33.2 µM
IC50 [6]: > 10 µM
IC50 [7]: > 10 µM
IC50 [8]: > 10 µM
IC50 (Cryptococcus neoformans [9]): 63.2 µM
MIC (Cryptococcus neoformans [9]): 70.4 µM (≈ 20 µg/mL)
MFC (Nakaseomyces glabratus [10]): 70.4 µM (≈ 20 µg/mL)
IC50 at 48 h [11]: > 10 µM

O=Cc1c(O)cc(O)c(C(=O)/C=C/c2ccccc2)c1O
IC50 [1]: > 10 µM
IC50 [2]: > 10 µM
MFC (Cryptococcus neoformans [15]): 70.4 µM (≈ 20 µg/mL)
IC50 at 48 h [3]: > 10 µM
IC50 (Nakaseomyces glabratus [4]): 10 µM and 35.2 µM
IC50 (Pichia kudriavzevii [5]): 34.1 µM
IC50 [6]: > 10 µM
IC50 [7]: > 10 µM
IC50 [8]: > 10 µM
IC50 (Cryptococcus neoformans [9]): 24.5 µM
MIC (Cryptococcus neoformans [9]): 70.4 µM (≈ 20 µg/mL)
MFC (Nakaseomyces glabratus [10]): 70.4 µM (≈ 20 µg/mL)
IC50 at 48 h [11]: > 10 µM
IC50 (Candida albicans [16]): 68.9 µM

O=Cc1c(O)cc(O)c(C(=O)CCc2ccccc2)c1O
IC50 [1]: > 10 µM
IC50 [2]: > 10 µM
MFC (Cryptococcus neoformans [15]): 17.4 µM (≈ 4.98 µg/mL)
IC50 at 48 h [3]: > 10 µM
IC50 (Nakaseomyces glabratus [4]; [22]): 11.3 µM
MIC (Nakaseomyces glabratus [4]; [22]): 69.9 µM (≈ 20 µg/mL)
IC50 [6]: > 10 µM
IC50 [7]: > 10 µM
IC50 [8]: > 10 µM
IC50 (Staphylococcus aureus [12]): 36.6 µM
IC50 (Cryptococcus neoformans [9]): 10.5 µM
MIC (Cryptococcus neoformans [9]): 17.4 µM (≈ 4.98 µg/mL)
IC50 at 48 h [11]: > 10 µM
IC50 (Staphylococcus aureus [17]): 17.4 µM

C[C@@H]1[C@H](O)[C@@H](C)/C=C/C=C/C=C/C=C/C=C/C=C/C=C/[C@H](O[C@@H]2O[C@H](C)[C@@H](O)[C@H](N)[C@@H]2O)C[C@@H]2O[C@](O)(C[C@@H](O)C[C@@H](O)[C@H](O)CC[C@@H](O)C[C@@H](O)CC(=O)O[C@H]1C)C[C@H](O)[C@H]2C(=O)O [AMPHOTERICIN B]
MFC (Candida albicans [18]): 0.7 µM (≈ 0.647 µg/mL)
MFC (Aspergillus fumigatus [19]): 5.4 µM (≈ 4.99 µg/mL)
MFC (Cryptococcus neoformans [15]): 0.3 µM (≈ 0.277 µg/mL)
MFC (Pichia kudriavzevii [20]): 1.4 µM (≈ 1.29 µg/mL)
IC50 (Nakaseomyces glabratus [4]; [22]): 0.2 µM
MIC (Nakaseomyces glabratus [4]; [22]): 0.7 µM (≈ 0.647 µg/mL)
IC50 (Pichia kudriavzevii [5]): 0.6 µM
MIC (Pichia kudriavzevii [5]): 1.3 µM (≈ 1.2 µg/mL)
IC50 (Aspergillus fumigatus [21]): 1.4 µM
MIC (Aspergillus fumigatus [21]): 2.7 µM (≈ 2.5 µg/mL)
IC50 (Cryptococcus neoformans [9]): 0.2 µM
MIC (Cryptococcus neoformans [9]): 0.3 µM (≈ 0.277 µg/mL)
MFC (Nakaseomyces glabratus [10]): 0.7 µM (≈ 0.647 µg/mL)

O=Cc1c(O)cc2c(c1O)C(=O)C[C@H](c1ccccc1)O2
IC50 [1]: > 10 µM
IC50 [2]: > 10 µM
IC50 at 48 h [3]: > 10 µM
IC50 (Nakaseomyces glabratus [4]; [22]): 12.6 µM
MIC (Nakaseomyces glabratus [4]; [22]): 70.4 µM (≈ 20 µg/mL)
IC50 [6]: > 10 µM
IC50 [7]: > 10 µM
IC50 [8]: > 10 µM
IC50 (Cryptococcus neoformans [9]): 61.5 µM
MFC (Nakaseomyces glabratus [10]): 70.4 µM (≈ 20 µg/mL)
IC50 at 48 h [11]: > 10 µM

O=Cc1c(O)cc2oc(-c3ccccc3)cc(=O)c2c1O
IC50 [1]: > 10 µM
IC50 [2]: > 10 µM
IC50 at 48 h [3]: > 10 µM
IC50 (Nakaseomyces glabratus [4]; [22]): 10.8 µM
IC50 [6]: > 10 µM
IC50 [7]: > 10 µM
IC50 [8]: > 10 µM
IC50 at 48 h [11]: > 10 µM

O=Cc1c(O)cc(O)c2c1O[C@H](c1ccccc1)CC2=O
IC50 [1]: > 10 µM
IC50 [2]: > 10 µM
MFC (Cryptococcus neoformans [15]): 70.4 µM (≈ 20 µg/mL)
IC50 at 48 h [3]: > 10 µM
IC50 (Nakaseomyces glabratus [4]; [22]): 7.4 µM
MIC (Nakaseomyces glabratus [4]; [22]): 35.2 µM (≈ 10 µg/mL)
IC50 (Pichia kudriavzevii [5]): 29.9 µM
IC50 [6]: > 10 µM
IC50 [7]: > 10 µM
IC50 [8]: > 10 µM
IC50 (Cryptococcus neoformans [9]): 44.4 µM
MIC (Cryptococcus neoformans [9]): 70.4 µM (≈ 20 µg/mL)
IC50 at 48 h [11]: > 10 µM
